Experimental data from ChEMBL document CHEMBL2029337, “Synthesis and antimicrobial activities of structurally novel S,S'-bis(heterosubstituted) disulfides” (Bioorg Med Chem Lett, 2012).
In brackets after ≈: the same amount, converted by molar mass. Activity calls are given as the source filed them. The rule behind the calls is not given here.

How the values were obtained:
Staphylococcus aureus [1] = assay: Antibacterial activity against methicillin-susceptible Staphylococcus aureus ATCC 25923 […] by agar dilution method; format: functional
Bartonella sp. = assay: Antibacterial activity against Bartonella ssp. […] by agar dilution method; format: functional
[2] = Antibacterial activity against Francisella tularensis subspecies holarctica LVS after 48 hrs by broth dilution method; format: functional, Francisella tularensis subsp. holarctica LVS
Staphylococcus aureus [3] = assay: Antibacterial activity against methicillin-resistant Staphylococcus aureus ATCC 43300 […] by agar dilution method; format: functional
Escherichia coli = assay: Antibacterial activity against Escherichia coli K-12 […] by agar dilution method; format: functional, organism-based
Staphylococcus aureus [4] = assay: Antibacterial activity against methicillin-resistant Staphylococcus aureus ATCC 43300 assessed as growth inhibition at 10 ug after 24 hrs by agar-diffusion assay in presence of iPrSSiPr; format: functional, organism-based
Procedure, shortened: (§1)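 Kirby-Bauer well diffusion on an MRSA lawn (0.5 McFarland suspension swabbed onto tryptic soy agar). Four test agents sat in wells equidistant from a centre well holding 1 mg of additive in DMSO; a DMSO-only centre well served as vehicle control. After overnight incubation at 37 °C, the inhibition zones were examined for size or shape change.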

Staphylococcus aureus [5] = assay: Antibacterial activity against methicillin-resistant Staphylococcus aureus ATCC 43300 assessed as growth inhibition at 10 ug after 24 hrs by agar-diffusion assay in presence of CoA; format: functional, organism-based; procedure, shortened: as §1
Staphylococcus aureus [6] = assay: Antibacterial activity against methicillin-resistant Staphylococcus aureus ATCC 43300 assessed as growth inhibition at 10 ug after 24 hrs by agar-diffusion assay in presence of PPh3; format: functional, organism-based; procedure, shortened: as §1
Staphylococcus aureus [7] = assay: Antibacterial activity against methicillin-resistant Staphylococcus aureus ATCC 43300 assessed as growth inhibition at 10 ug after 24 hrs by agar-diffusion assay in presence of cystine; format: functional, organism-based
Staphylococcus aureus [8] = assay: Antibacterial activity against methicillin-resistant Staphylococcus aureus ATCC 43300 assessed as growth inhibition at 10 ug after 24 hrs by agar-diffusion assay in presence of GSH; format: functional, organism-based; procedure, shortened: as §1
Staphylococcus aureus [9] = assay: Antibacterial activity against methicillin-resistant Staphylococcus aureus ATCC 43300 assessed as growth inhibition at 10 ug after 24 hrs by agar-diffusion assay in presence of glycine; format: functional, organism-based; procedure, shortened: as §1
Staphylococcus aureus [10] = assay: Antibacterial activity against methicillin-resistant Staphylococcus aureus ATCC 43300 assessed as growth inhibition at 10 ug after 24 hrs by agar-diffusion assay in presence of valine; format: functional, organism-based; procedure, shortened: as §1
Staphylococcus aureus [11] = assay: Antibacterial activity against methicillin-resistant Staphylococcus aureus ATCC 43300 assessed as growth inhibition at 10 ug after 24 hrs by agar-diffusion assay in presence of lysine; format: functional, organism-based; procedure, shortened: as §1

## CC(C)[C@H]1CC[C@H](C)C[C@@H]1OSSO[C@H]1C[C@@H](C)CC[C@@H]1C(C)C
Staphylococcus aureus [1]
  MIC: 8 µg/mL (≈ 21.4 µM)
Bartonella sp.
  Activity: inactive
[2]
  MIC: 4 µg/mL (≈ 10.7 µM)
Staphylococcus aureus [3]
  MIC: 8 µg/mL (≈ 21.4 µM)
Escherichia coli
  Activity: inactive

## CC1(C)S[C@@H]2[C@H](NC(=O)Cc3ccccc3)C(=O)N2[C@H]1C(=O)O [PENICILLIN G]
Staphylococcus aureus [1]
  MIC: 0.25 µg/mL (≈ 0.748 µM)
Staphylococcus aureus [4]
  growth inhibition (GI): Active
Staphylococcus aureus [5]
  growth inhibition (GI): Active
Staphylococcus aureus [6]
  growth inhibition (GI): Active
Staphylococcus aureus [7]
  growth inhibition (GI): Active
Staphylococcus aureus [8]
  growth inhibition (GI): Active
Staphylococcus aureus [9]
  growth inhibition (GI): Active
Staphylococcus aureus [10]
  growth inhibition (GI): Active
Staphylococcus aureus [3]
  MIC: 64 µg/mL (≈ 191 µM)
Staphylococcus aureus [11]
  growth inhibition (GI): Active

## CCCNSSNCCC
Staphylococcus aureus [1]
  MIC: 8 µg/mL (≈ 44.4 µM)
Bartonella sp.
  Activity: inactive
[2]
  MIC: 16 µg/mL (≈ 88.7 µM)
Staphylococcus aureus [3]
  MIC: 4 µg/mL (≈ 22.2 µM)
Escherichia coli
  Activity: inactive

## C[C@@H](c1ccccc1)N(Cc1ccccc1)SSN(Cc1ccccc1)[C@@H](C)c1ccccc1
Staphylococcus aureus [1]
  MIC: 16 µg/mL (≈ 33 µM)
Bartonella sp.
  Activity: inactive
[2]
  MIC: 16 µg/mL (≈ 33 µM)
Staphylococcus aureus [3]
  MIC: 64 µg/mL (≈ 132 µM)
Escherichia coli
  Activity: inactive

## CCCSSSSCCC
Staphylococcus aureus [1]
  MIC: 32 µg/mL (≈ 149 µM)
Bartonella sp.
  Activity: inactive
[2]
  MIC: 1 µg/mL (≈ 4.66 µM)
Staphylococcus aureus [3]
  MIC: 32 µg/mL (≈ 149 µM)
Escherichia coli
  Activity: inactive

## CC[C@@H](C)OSSO[C@H](C)CC
Staphylococcus aureus [1]
  MIC: 16 µg/mL (≈ 76.1 µM)
Bartonella sp.
  Activity: inactive
[2]
  MIC: 16 µg/mL (≈ 76.1 µM)
Staphylococcus aureus [3]
  MIC: 32 µg/mL (≈ 152 µM)
Escherichia coli
  Activity: inactive

## c1ccc(SSSSc2ccccc2)cc1
Staphylococcus aureus [1]
  MIC: 8 µg/mL (≈ 28.3 µM)
Bartonella sp.
  Activity: inactive
[2]
  MIC: 2 µg/mL (≈ 7.08 µM)
Staphylococcus aureus [3]
  MIC: 8 µg/mL (≈ 28.3 µM)
Escherichia coli
  Activity: inactive

## CCC(C)SSSSC(C)CC (centres undefined)
Staphylococcus aureus [1]
  MIC: 32 µg/mL (≈ 132 µM)
Bartonella sp.
  Activity: inactive
[2]
  MIC: 16 µg/mL (≈ 66 µM)
Staphylococcus aureus [3]
  MIC: 64 µg/mL (≈ 264 µM)
Escherichia coli
  Activity: inactive

## CC(C)N(SSN(C(C)C)C(C)C)C(C)C
Staphylococcus aureus [1]
  MIC: 2 µg/mL (≈ 7.56 µM)
Bartonella sp.
  Activity: inactive
[2]
  MIC: 32 µg/mL (≈ 121 µM)
Staphylococcus aureus [3]
  MIC: 1 µg/mL (≈ 3.78 µM)
Escherichia coli
  Activity: inactive

## O=C(O)c1cn(C2CC2)c2cc(N3CCNCC3)c(F)cc2c1=O [CIPROFLOXACIN]
[2]
  MIC: 0.125 µg/mL (≈ 0.377 µM)

## CC(C)SSSSC(C)C
Staphylococcus aureus [1]
  MIC: 32 µg/mL (≈ 149 µM)
Bartonella sp.
  Activity: inactive
[2]
  MIC: 8 µg/mL (≈ 37.3 µM)
Staphylococcus aureus [3]
  MIC: 32 µg/mL (≈ 149 µM)
Escherichia coli
  Activity: inactive

## CN(C)SSN(C)C
Staphylococcus aureus [1]
  MIC: 0.25 µg/mL (≈ 1.64 µM)
Bartonella sp.
  Activity: inactive
[2]
  MIC: 8 µg/mL (≈ 52.5 µM)
Staphylococcus aureus [3]
  MIC: 0.5 µg/mL (≈ 3.28 µM)
Escherichia coli
  Activity: inactive

## CC(C)CN(CC(C)C)SSN(CC(C)C)CC(C)C
Staphylococcus aureus [1]
  MIC: 16 µg/mL (≈ 49.9 µM)
Bartonella sp.
  Activity: inactive
[2]
  MIC: 1 µg/mL (≈ 3.12 µM)
Staphylococcus aureus [3]
  MIC: 16 µg/mL (≈ 49.9 µM)
Escherichia coli
  Activity: inactive

## CCN(CC)SSN(CC)CC
Staphylococcus aureus [1]
  MIC: 2 µg/mL (≈ 9.6 µM)
Bartonella sp.
  Activity: inactive
[2]
  MIC: 16 µg/mL (≈ 76.8 µM)
Staphylococcus aureus [3]
  MIC: 2 µg/mL (≈ 9.6 µM)
Escherichia coli
  Activity: inactive

## CC(C)SSc1ccc([N+](=O)[O-])cc1
Staphylococcus aureus [4]
  growth inhibition (GI): Active
Staphylococcus aureus [5]
  growth inhibition (GI): inactive
Staphylococcus aureus [6]
  growth inhibition (GI): Active
Staphylococcus aureus [7]
  growth inhibition (GI): inactive
Staphylococcus aureus [8]
  growth inhibition (GI): inactive
Staphylococcus aureus [9]
  growth inhibition (GI): Active
Staphylococcus aureus [10]
  growth inhibition (GI): Active
Staphylococcus aureus [11]
  growth inhibition (GI): Active
